# IDE act: human IDE activators in live cells, primary screen, fluorescence polarization, HEK cells, FAbeta-B substrate | Insulin-degrading enzyme (Homo sapiens), P14735 | FAbeta-B cleavage; 0% vehicle, 100% cell-free pure enzyme wells | activation, % at 5.96 µM | actives 0.073% (n = 340,000);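 active means activation above the mean of all tested compounds plus 3 SD, set per screening campaign, cut at about 17% in these data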
# proCasp7 act: procaspase-7 activators, primary screen, counter-screen for procaspase-3 activator project, biochemical, absorbance, HTS, human; Caspase-7 (Homo sapiens), P55210; recombinant procaspase-7, Ac-DEVD-pNA absorbance 405 nm; D23A/D198A/D206A triple mutant, cannot self-cleave; scale: DMSO 0, 5 µM enzyme 100; AID 463210, 2010; actives 0.093% (n = 330,000); activation, % at 8.5 µM;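 active means percent activation above the screen-wide mean plus 3 SD, cut at about 25% in these data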
# Target sequence (P55210 whole entry D23A/D198A/D206A): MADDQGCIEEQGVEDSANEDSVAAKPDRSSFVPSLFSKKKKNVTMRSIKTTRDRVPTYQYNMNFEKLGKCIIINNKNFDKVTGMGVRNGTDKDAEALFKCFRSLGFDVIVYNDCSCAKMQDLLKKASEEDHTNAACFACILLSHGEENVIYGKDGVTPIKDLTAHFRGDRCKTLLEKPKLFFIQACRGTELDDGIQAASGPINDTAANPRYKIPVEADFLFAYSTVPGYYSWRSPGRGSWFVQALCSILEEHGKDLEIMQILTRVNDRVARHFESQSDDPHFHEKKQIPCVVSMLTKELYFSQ
#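 Replicates: singlicate. Assay system: Procaspase-7 triple mutant (PC-7 D3A). Signal: 405 nm absorbance of p-nitroaniline. Times: 1 h preincubation, 2 h reaction. Buffer or medium: Zinc-free HEPES pH 7.4 with 300 mM NaCl, 0.01% Triton X-100. Also added: DEVD-pNA substrate. Benchmarks: DMSO wells as 0%, DMSO with 5 µM added PC-7 as 100%.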
# proCasp3 act: activators of human procaspase-3 D3A mutant, primary screen, biochemical, absorbance, PC-3 D3A mutant, single concentration. Caspase-3 (Homo sapiens), P42574. activation, % at 8.5 µM. AID 463141, 2010. actives 0.11% (n = 330,000). recombinant procaspase-3 D3A, Ac-DEVD-pNA absorbance 405 nm;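 active means activation above the mean of all tested compounds plus 3 SD, cut at about 21% in these data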;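 further: 0% = DMSO alone and 100% = DMSO wells spiked with extra 5 µM PC-3 D3A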
# Target sequence (P42574 whole entry D9A/D28A/D175A): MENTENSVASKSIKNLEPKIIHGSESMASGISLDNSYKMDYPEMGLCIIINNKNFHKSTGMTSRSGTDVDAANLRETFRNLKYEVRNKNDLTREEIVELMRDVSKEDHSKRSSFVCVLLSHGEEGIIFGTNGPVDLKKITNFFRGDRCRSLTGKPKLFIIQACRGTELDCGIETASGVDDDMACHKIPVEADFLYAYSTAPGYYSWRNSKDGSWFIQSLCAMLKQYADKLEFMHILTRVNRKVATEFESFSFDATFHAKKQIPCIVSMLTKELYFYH
#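 Compound: 8.5 µM single point, 0.8% DMSO / Material: Autoprocessing-dead procaspase-3 D3A mutant enzyme / Timing: 1 h preincubation plus 2 h reaction at 25 °C / Medium: Zinc-free HEPES/NaCl buffer with 0.01% Triton X-100 at pH 7.4 / Technique: 405 nm absorbance of p-nitroaniline, reads at 0 and 120 min / Repeats: one well per compound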
# IDE inh: human IDE inhibitors in live cells, primary screen, fluorescence polarization, HEK cells, FAbetaB substrate; FAbetaB cleavage; inhibition, % at 5.59 µM; actives 0.41% (n = 320,000);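 active means percent inhibition above the average of all tested compounds plus 3 SD, set per screening campaign, cut at about 16% in these data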;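 further: IDE supplied by intact live HEK cells; FP after avidin binding of uncleaved biotin substrate so inhibition keeps polarization high; 0% = DMSO wells and 100% = 60 µM reference IDE inhibitor Ii1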
# TPT1 inhibitor: Candida albicans TPT1 enzyme inhibitors, primary screen, biochemical, fluorescence polarization. inhibition, % at 5 µM. actives 0.81% (n = 300,000). tRNA 2'-phosphotransferase TPT1 (Candida albicans SC5314). recombinant caTPT1, FP RNA substrate dephosphorylation. AID 1962, 2009;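 active means inhibition above the mean of all tested compounds plus 3 SD, set per screening campaign, cut at about 24% in these data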;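 further: plate controls were DMSO alone for no effect and ferristatin control at 100 nM for full effect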
# caTPT1 confirm: Candida albicans TPT1 inhibitors, confirmation, biochemical, fluorescence polarization, triplicate | actives 74% (n = 2,400) | shares compounds with TPT1 inhibitor | recombinant caTPT1, RNase T1 coupled | inhibition, % at 5 µM;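 active means inhibition above the primary screen limit, the mean inhibition of all tested compounds plus 3 SD, cut at about 25% in these data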
# RNase T1 counter: RNase T1 inhibitors, counter-screen for TPT1 inhibitor project, biochemical, fluorescence polarization. shares compounds with TPT1 inhibitor. RNase T1 cleavage, 1536-well. inhibition, % at 5 µM. actives 83% (n = 2,400);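 active means inhibition above the solvent-only control well mean plus 3 SD, limit set per screening run, cut at about 23% in these data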;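 further: plate controls were DMSO wells with enzyme for no effect and wells without RNase T1 for full effect; inhibitors block cleavage so intact labeled substrate keeps polarization high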
# Target sequence (P00651 whole entry, looked up): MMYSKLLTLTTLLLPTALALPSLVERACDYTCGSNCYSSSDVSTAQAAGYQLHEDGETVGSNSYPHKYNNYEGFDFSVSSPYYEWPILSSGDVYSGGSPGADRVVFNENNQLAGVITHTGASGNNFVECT
# IDE inh confirm: human IDE inhibitors in live cells, confirmation, fluorescence polarization, HEK cells, FAbetaB substrate. shares compounds with IDE inh. FAbetaB cleavage. inhibition, % at 5.59 µM. actives 51% (n = 1,200). AID 435028, 2010;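 active means mean inhibition across triplicate wells above the cutoff set by the earlier primary insulin-degrading enzyme screen, cut at about 16% in these data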;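 further: 0% = DMSO wells and 100% = 60 µM reference IDE inhibitor Ii1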
# HEK cytotox: cytotoxicity in HEK cells, cytotoxicity control for IDE inhibitor project, cell-based, luminescence. shares compounds with IDE inh. HEK293 cytotoxicity, ATP luminescence. inhibition, % at 5.59 µM. actives 28% (n = 1,200). AID 449730, 2010; in the data active means inhibition above about 22%;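 further: 0% = vehicle wells and 100% = reference cytotoxic drug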
# PC3 dual counter: procaspase-3 activators, counter-screen for dual procaspase-3/7 activator project, biochemical, absorbance, PC-3 D3A mutant, human. shares compounds with proCasp7 act. recombinant PC-3 D3A, Ac-DEVD-pNA absorbance 405 nm; aspartates 9, 28, 175 changed to alanine; 100% = enzyme control. activation, % at 8.5 µM. 290 tested, under 10 active. AID 493114, 2011;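 active means mean percent activation across triplicates above a set limit taken from the earlier primary procaspase-3 screen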;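 further: 0% = DMSO wells and 100% = DMSO wells with 5 µM added PC-3 D3A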
# Procasp7 act: activation of procaspase-7 enzyme – biochemical, absorbance, human, dual procaspase-3/-7 activator project, confirmation; shares compounds with proCasp7 act; recombinant procaspase-7, Ac-DEVD-pNA absorbance 405 nm; D23A/D198A/D206A mutant that cannot self-cleave; activation, % at 8.5 µM; 290 tested, under 10 active; AID 493115, 2011;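 active means mean activation above a set limit carried over from the earlier primary screen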;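 further: 0% = DMSO only and 100% = DMSO with added 5 µM PC-7 enzyme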
# Numbers without * were called inactive; x = not tested or not shown; + = active, no number. Most compounds without a hit are left out; they make up all but 1.2% or so of the library.
SMILES,IDE act,proCasp7 act,proCasp3 act,IDE inh,TPT1 inhibitor,caTPT1 confirm,RNase T1 counter,others
CN1C(=O)C(=Cc2sc(=O)n(-c3ccccc3)c2N(C)C)C(=O)N(C)C1=O,-6,-4,1,0,42*,53*,71*,
Cc1nc2ccccc2c(=O)n1-c1cc(F)ccc1F,4,4,4,-1,-5,x,x,
CN(C)CCCN=Cc1c(O)n(CCc2ccccc2)c(=O)[nH]c1=O,5,7,-4,-3,72*,65*,82*,
CN1C(=O)/C(=C\c2ccc(N3CCCCCC3)cc2)C(=O)NC1=S,2,-15,0,4,7,x,x,
CCCCCn1c(NC(=O)c2ccco2)c(C(=O)OCC)c2nc3ccccc3nc21,0,-25,-14,-4,36*,31*,43*,
COc1ccccc1-n1c(O)c(/C=C2\C=Nc3ccccc32)c(=O)[nH]c1=O,1,-23,-13,2,29*,15,22*,
CCCCN1C(=O)/C(=C/c2ccc(N3CCCCCC3)cc2)C(=O)NC1=S,x,-13,-18,0,36*,33*,43*,
Cn1c(O)c(/C=C2/C=CC=N2)c(=O)[nH]c1=O,6,-8,-7,-3,1,x,x,
CC(C)=CCc1c(O)cc2c(c1O)C(=O)CC(c1ccc(O)cc1)O2 (stereo not given),6,-1,8,-4,-2,x,x,
CC(C)CNC(=O)c1c(N)n(Cc2ccc3c(c2)OCO3)c2nc3ccccc3nc12,2,71*,-5,5,7,x,x,PC3 dual counter=-29;Procasp7 act=-34
CCn1c(O)c(C=Nc2ccc(S(N)(=O)=O)cc2)c(=O)[nH]c1=S,-6,-17,-6,1,7,x,x,
O=C1NC(=O)N(c2ccc3c(c2)OCO3)C(=O)/C1=C/c1ccc(N2CCCC2)o1,-27,-5,-3,19*,128*,142*,140*,IDE inh confirm=29*;HEK cytotox=6
Cc1cc(C=C2C(=O)N(C)C(=O)N(C)C2=O)c(C)n1-c1ccccc1,1,-7,-2,-1,1,x,x,
CCOc1ccc(-n2c(O)c(/C=C3\C=Nc4ccccc43)c(=O)[nH]c2=O)cc1,-2,-18,-18,1,23,x,x,
C/C(=N\N1CCCCC1c1cccnc1)c1c(O)n(C2CCCCC2)c(=S)[nH]c1=O (stereo not given),-32,-10,-4,29*,82*,123*,133*,IDE inh confirm=14;HEK cytotox=15
CN1CCN(C(=O)O[C@H]2c3nccnc3C(=O)N2c2ccc(Cl)cn2)CC1,0,19,6,5,-1,x,x,
CCN(CC)c1ccc(/C=N/c2sc3c(c2C#N)C2CCN3CC2)c(O)c1,-76,-9,-13,20*,161*,146*,133*,IDE inh confirm=123*;HEK cytotox=55*
CN1C(=O)/C(=C/C=C/c2ccco2)C(=O)NC1=S,-6,-21,-17,1,23,x,x,
CC1(C)OC(c2ccccc2)=C/C(=C/C=C2C(=O)NC(=O)NC2=O)O1,-84,-27,-16,50*,113*,107*,106*,IDE inh confirm=55*;HEK cytotox=8
O=C1NC(=O)N(Cc2ccco2)C(=O)/C1=C/C=C/c1ccco1,-17,-12,0,1,35*,39*,54*,
COc1cc(/C=C/c2nc3ccccc3c(=O)n2-c2ccc(O)cc2)ccc1O,-47,-5,1,33*,17,x,x,IDE inh confirm=111*;HEK cytotox=34*
Cc1ccc(OCCn2cccc2/C=C2/C(=O)NC(=O)N(Cc3ccco3)C2=O)cc1,-4,-10,-12,3,25*,41*,27*,
Cc1c(C(=O)N2CCC3(CC2)OCCO3)sc2ncnc(N3CCN(c4ccccn4)CC3)c12,-2,5,4,-2,0,x,x,
CCCCn1c(O)c(/C(CC)=N/N2CCCCC2c2cccnc2)c(=O)[nH]c1=S (stereo not given),-3,-1,4,3,20,x,x,
COc1ccc(-n2c(/C=C/c3ccc(O)c(O)c3)nc3ccccc3c2=O)cc1,-99,-29,-12,115*,36*,58*,61*,IDE inh confirm=116*;HEK cytotox=23*
SMILES,IDE act,proCasp7 act,proCasp3 act,IDE inh,TPT1 inhibitor,caTPT1 confirm,RNase T1 counter,others
CN1/C(=C\C=C2C(=O)NC(=O)NC2=O)C(C)(C)c2ccccc21,-65,-42,-17,57*,+,184*,168*,IDE inh confirm=70*;HEK cytotox=12
CCN(CCO)c1ccc(N=Cc2c(O)n(C)c(=S)[nH]c2=O)cc1,x,-22,-24,12,57*,86*,94*,
CCN(CC)S(=O)(=O)c1ccc(N=Cc2c(O)n(-c3ccccc3)c(=O)[nH]c2=O)cc1,5,-7,-8,-1,20,x,x,
O=C1NC(=O)N(c2ccccc2)C(=O)/C1=C/C=C/c1ccco1,-9,-6,-12,7,19,x,x,
CN1/C(=C\C=Nc2ccccc2)C(C)(C)c2ccccc21,1,4,4,-3,-4,x,x,
CCOC(=O)C(O)(c1ccc(NC(=O)NC2CCCCC2)cc1)C(F)(F)F (stereo not given),4,-6,4,2,0,x,x,
O=C1NC(=O)N(Cc2ccccc2)C(=O)/C1=C\C=C\c1ccco1,-17,-17,-8,17*,60*,46*,63*,IDE inh confirm=10;HEK cytotox=58*
Cc1ccsc1/C=C1\C(=O)NC(=S)N(C)C1=O,3,-8,-6,6,-2,x,x,
CC1=CC(=O)OC2CC3OC4C[C@@H](C)C5OC6CC7O[C@]8(C)C/C=C\C9OC%10CC%11OC(CC(C)C%12OCCO%12)CC(O)[C@]%11(C)OC%10CC9OC8C[C@]7(C)O[C@]6(C)CCC5OC4C[C@]3(C)OC12 (stereo not given in full),0,7,-1,2,x,x,x,
CCC(C)N1C(=O)/C(=C\c2ccc(N3CCCCCC3)cc2)C(=O)NC1=S (stereo not given),7,-14,-6,4,25*,37*,58*,
